SMILES strings stand for the structures. Converted amounts (≈) assume the structure as drawn. Bounds are passed on as bounds.

For assay [1], the system named is Human immunodeficiency virus 2. Briefly: Inhibition of human immunodeficiency virus type 2 (HIV-2) induced cytopathogenicity in CEM cells. It is filed as functional, organism-based. Particulars: Human immunodeficiency virus 2, CCRF-CEM.
In assay [2] the test system is Human immunodeficiency virus 1. Briefly: Inhibition of human immunodeficiency virus type 1 (HIV-1) induced cytopathogenicity in CEM cells. It is filed as functional, organism-based. The note with it: Human immunodeficiency virus 1, CCRF-CEM. In outline: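 CEM cells (~3 × 10⁵ cells/mL) were infected with 100 CCID50 of HIV-1 (IIIB)/mL and plated with dilutions of compound. After 4 days at 37 °C, giant cell formation was assessed microscopically.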
(In general: Cytopathic effects are the visible damage that an infection or toxin causes in cultured cells.)

Assay [3] in a line: Inhibitory activity against murine sarcoma virus induced transformation of murine C3H/3T3 embryo fibroblasts. It is filed as functional, Mus musculus. In outline:
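Murine C3H/3T3 embryo fibroblasts were seeded at 5 × 10⁵ cells/mL. After 24 h they were infected with 80 focus-forming units of MSV for 90–120 min at 37 °C. The medium was then replaced with fresh medium containing various compound concentrations, and transformation was examined microscopically after 6 days.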

In assay [4] the test system is Human alphaherpesvirus 2. In words: Inhibitory activity against herpes simplex virus type 2 (HSV-2) Lyons strain. It is filed as functional, organism-based. In a few lines:
(§1)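 Confluent E6SM cell cultures were inoculated with 100 CCID50 of virus and allowed 1 h for adsorption. Residual virus was then removed, and the cells were incubated with test compound at 400, 200, 100, ... μg/mL. Viral cytopathicity was scored once it reached completion in untreated infected controls.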

Assay [5] concerns Human alphaherpesvirus 1. In words: Inhibitory activity against herpes simplex virus type 1 (HSV-1) KOS strain. It is filed as functional, organism-based. In a few lines: as §1
Assay [6] relates to Cytomegalovirus. Briefly: Inhibitory activity against cytomegalovirus (CMV) AD 169 strain. The assay is classed as functional, organism-based. The note with it: Human betaherpesvirus 5. In a few lines:
(§2)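 HEL cell cultures, grown to confluence, received 100 CCID50 of virus. After 1 h adsorption, the inoculum was removed and the cultures were incubated with serial concentrations of compound (400, 200, 100, ... μg/mL).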

For assay [7], the system named is Human alphaherpesvirus 1. Briefly: Inhibitory activity against herpes simplex virus type 1 (HSV-1) McIntyre strain. The assay is classed as functional, organism-based. In a few lines: as §1
A short description of assay [8]: Inhibitory activity against herpes simplex virus type 2 (HSV-2) 196 strain. It is filed as functional. In a few lines:
as §1

In assay [9] the test system is Human alphaherpesvirus 1. Briefly: Inhibition of herpes simplex virus type 1 (HSV-1) F strain. It is filed as functional, organism-based. In a few lines:
as §1

For assay [10], the system named is Human alphaherpesvirus 2. In words: Inhibitory activity against herpes simplex virus type 2 (HSV-2) G strain. It is filed as functional, organism-based. In outline: as §1
The test system of assay [11] is Cytomegalovirus. In words: Inhibitory activity against cytomegalovirus (CMV) Davis strain. It is filed as functional, organism-based. Particulars: Human betaherpesvirus 5. In outline: as §2
Assay [12] deals with Vaccinia virus. Briefly: Inhibitory activity against vaccinia virus (VV). The assay is classed as functional, organism-based. Particulars: Orthopoxvirus vaccinia. In outline: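 Confluent E6SM cell cultures were inoculated with 100 CCID50 of virus and left for 1 h adsorption, then residual virus was removed. Cultures were incubated with test compound at serial concentrations (400, 200, 100, ... μg/mL). Virus-induced cytopathicity was scored once it reached completion in untreated infected control cultures.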

For the molecule `CCOP(=O)(COCCn1cnc2c(N)ncnc21)OCC`, the EC50 in assay [1] is > 100 µg/mL; in assay [2], > 100 µg/mL; in assay [3], > 40 µg/mL.

`CC(C)OP(=O)(O)COCCn1cnc2c(O)nc(N)nc21`: the EC50 is 11 µg/mL (≈ 33.2 µM) in [1]; 1.9 µg/mL (≈ 5.74 µM) in assay [4]; 5.7 µg/mL (≈ 17.2 µM) in assay [5]; 0.35 µg/mL (≈ 1.06 µM) in [6]; 0.64 µg/mL (≈ 1.93 µM) in assay [7]; 1.9 µg/mL (≈ 5.74 µM) in [8]. Besides, the EC50 is 0.64 µg/mL (≈ 1.93 µM) in assay [9]; 5.3 µg/mL (≈ 16 µM) in [10]; > 20 µg/mL in assay [2]; 0.3 µg/mL (≈ 0.906 µM) in [11]; > 0.064 µg/mL in [3].

`CC(C)CCCCCOP(=O)(COCCn1cnc2c(Cl)nc(N)nc21)OCCCCCC(C)C`: the EC50 in assay [1] was > 4 µg/mL; in assay [5], > 16 µg/mL; in assay [6] it was 0.86 µg/mL (≈ 1.62 µM); in assay [10], > 16 µg/mL; in assay [2], > 4 µg/mL; in [12], > 16 µg/mL. The EC50 in assay [11] is 1 µg/mL (≈ 1.88 µM); in [3], > 8 µg/mL.

Consider `Nc1nc(F)nc2c1ncn2CCOCP(=O)(O)O`, for which the EC50 in assay [1] is 40 µg/mL (≈ 137 µM); in assay [5], 70 µg/mL (≈ 240 µM); in assay [6] it was > 50 µg/mL; in assay [10] it was 70 µg/mL (≈ 240 µM); in assay [2] it was > 100 µg/mL; in assay [12] it was 150 µg/mL (≈ 515 µM). Also, the half-maximal effective concentration (EC50) in assay [11] was > 50 µg/mL; in assay [3] it was 22.3 µg/mL (≈ 76.6 µM).

With `Cc1nc(N)nc2c1ncn2CCOCP(=O)(O)O`, the EC50 in assay [1] is > 100 µg/mL; in assay [5] it was > 200 µg/mL; in assay [6], > 50 µg/mL; in [10] it was 400 µg/mL (≈ 1390 µM); in assay [2] it was > 100 µg/mL; in [12], > 400 µg/mL. The EC50 was > 50 µg/mL in assay [11] and 30 µg/mL (≈ 104 µM) in assay [3].

As to `CC(C)OP(=O)(COCCn1cnc2c(O)nc(N)nc21)OC(C)C`, the concentration for a half-maximal effect (EC50) was > 100 µg/mL in [1]; 240 µg/mL (≈ 643 µM) in assay [4]; 240 µg/mL (≈ 643 µM) in [5]; > 50 µg/mL in [6]; 80 µg/mL (≈ 214 µM) in assay [7]; 240 µg/mL (≈ 643 µM) in [8]. The EC50 in [9] was 240 µg/mL (≈ 643 µM); in assay [10] it was 400 µg/mL (≈ 1070 µM); in assay [2], > 100 µg/mL; in assay [11], > 50 µg/mL; in assay [3], 13.5 µg/mL (≈ 36.2 µM).

`Nc1cccc2c1ncn2CCOCP(=O)(O)O`: the EC50 was > 100 µg/mL in assay [1]; > 400 µg/mL in assay [5]; > 50 µg/mL in assay [6]; > 400 µg/mL in [10]; > 100 µg/mL in assay [2]; > 400 µg/mL in [12]. The figures for the half-maximal effective concentration (EC50) in assay [11] and in assay [3] were > 50 µg/mL and > 200 µg/mL, respectively.

With `CC(C)OP(=O)(COCCn1cnc2c(S)ncnc21)OC(C)C`, the EC50 was > 100 µg/mL in assay [1]; > 400 µg/mL in assay [5]; > 50 µg/mL in [6]; > 400 µg/mL in [10]; > 100 µg/mL in assay [2]; > 400 µg/mL in assay [12]. The figures for the EC50 in [11] and in [3] were > 50 µg/mL and > 40 µg/mL, respectively.

Regarding `CC(C)CCCCCOP(=O)(COCCn1cnc2nc(N)nc(Cl)c21)OCCCCCC(C)C`, the EC50 is > 4 µg/mL in [1]; > 16 µg/mL in [5]; 5 µg/mL (≈ 9.4 µM) in assay [6]; > 16 µg/mL in [10]; > 4 µg/mL in assay [2]; > 16 µg/mL in assay [12]. Besides, the EC50 in assay [11] was > 5 µg/mL; in [3], > 8 µg/mL.

For the molecule `Nc1nc(O)nc2c1ncn2CCOCP(=O)(O)O`, the EC50 in [1] is > 100 µg/mL; in assay [5] it was > 400 µg/mL; in assay [6] it was > 50 µg/mL; in [10], > 400 µg/mL; in [2], > 100 µg/mL; in assay [12], > 50 µg/mL. The EC50 in assay [11] was > 50 µg/mL; in assay [3] it was 123 µg/mL (≈ 425 µM).

`Nc1ncnc2c1ncn2CCOCP(=O)(O)O` [ADEFOVIR]: the EC50 in assay [5] worked out at 3.6 µg/mL (≈ 13.2 µM); in assay [6], 30 µg/mL (≈ 110 µM); in [10], 1.1 µg/mL (≈ 4.03 µM); in [11] it was 77 µg/mL (≈ 282 µM).

Broadly, the EC50 is the concentration needed to bring the measured effect to its halfway point.

These data come from ChEMBL document CHEMBL1132160, “Structure-antiviral activity relationship in the series of pyrimidine and purine N-[2-(2-phosphonomethoxy)ethyl] nucleotide analogues. 1. Derivatives substituted at the carbon atoms of the base” (J Med Chem, 1999).
